Compound activity (PubChem)
In the library only some 1.3% were active in any assay of this set; here they are far more common.
CSN deneddyl inh – CSN deneddylation inhibition. inhibition, % at 12.5 µM. Purified CSN, SCF-Nedd8-OG deneddylation, fluorescence polarization. 360,000 compounds, 0.38% hits;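 active = pattern-corrected inhibition above about 35%, with an unprinted fluorescence ratio check between 0.5 and 1.5, limit read from the data, passing the limit was not always enough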;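 note: 0% = enzyme with substrate and 100% = substrate without enzyme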
Target sequence (Q92905 whole entry, looked up, one chain of several): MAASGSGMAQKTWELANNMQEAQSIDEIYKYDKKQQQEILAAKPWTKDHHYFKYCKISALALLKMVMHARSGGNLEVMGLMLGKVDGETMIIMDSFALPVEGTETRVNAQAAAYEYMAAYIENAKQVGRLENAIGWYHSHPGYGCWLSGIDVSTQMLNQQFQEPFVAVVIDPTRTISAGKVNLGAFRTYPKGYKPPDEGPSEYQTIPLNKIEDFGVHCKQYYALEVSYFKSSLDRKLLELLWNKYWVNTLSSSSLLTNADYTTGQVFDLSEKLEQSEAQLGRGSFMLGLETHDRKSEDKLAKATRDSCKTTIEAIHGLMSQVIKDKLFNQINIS
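Assay system: purified human Csn5 enzyme expressed in HEK293T cells; Input: 0.24 nM Csn5 enzyme, final concentration; Reagent: 10 nM SCFSkp2-Nedd8OG; Compound dosing: 12.5 µM single point; Times: reaction 90 min, room temperature; Technique: fluorescence polarization readout.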
Rpn11 block – blocks the human proteasome subunit Rpn11 | AID 588493 | inhibition, % at 20 µM | O00487 | human 26S proteasome, Ub4-pepOG fluorescence polarization; 20S core pre-blocked with epoxomicin | 360,000 compounds, 0.59% hits;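 active = inhibition at 20 µM, scaled to each plate's controls, above about 33%, limit read from the data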
Target sequence (O00487 whole entry, looked up): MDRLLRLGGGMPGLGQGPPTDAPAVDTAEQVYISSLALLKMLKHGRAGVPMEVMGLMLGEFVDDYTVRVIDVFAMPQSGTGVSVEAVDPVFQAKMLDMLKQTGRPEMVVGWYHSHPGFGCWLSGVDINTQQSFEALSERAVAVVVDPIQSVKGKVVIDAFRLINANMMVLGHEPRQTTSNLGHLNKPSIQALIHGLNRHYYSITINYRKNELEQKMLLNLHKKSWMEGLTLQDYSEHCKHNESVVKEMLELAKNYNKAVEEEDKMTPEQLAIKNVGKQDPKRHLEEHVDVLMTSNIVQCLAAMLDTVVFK
HNF4A DNA FP – change in binding of human HNF4 alpha to DNA | P41235 | HNF4a-FITC DNA binding, fluorescence polarization, 1 h | activity change, % at 10 µM | 360,000 compounds, 0.3% hits | AID 1224865; in the data active = activity change above about 30%, passing the limit was not always enough
TPT1 inh – inhibitors of Candida albicans tRNA 2'-phosphotransferase TPT1 | recombinant caTPT1, FP RNA substrate dephosphorylation | inhibition, % at 5 µM | 300,000 compounds, 0.81% hits;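 active = inhibition above the mean of all tested compounds plus 3 SD, set per screening campaign, cut at about 24% in these data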;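 note: plate controls were DMSO alone for no effect and ferristatin control at 100 nM for full effect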
aDG glyco up – alpha-DG glycosylation activation | Pro5-aDG cells, alpha-DG glycosylation AlphaScreen (IIH6); 0% Pro5, 100% B10-LARGE cell signal | activation, % at 10 µM | 360,000 compounds, 0.22% hits;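 active = activation of at least 8% versus controls, or a plate z-score of at least 8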;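 note: Pro5 are CHO cells carrying HIG-tagged alpha-DG that lacks glycosylation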
Xi reactivation – reactivates the inactive X chromosome in mouse fibroblasts | XiGFP mouse fibroblasts, % GFP-positive cells imaging, 3 d; cells co-treated with 5-aza-dC sensitizer; scaled so ellipticine positive control = 100% | activation, % at 7.58 µM | 360,000 compounds, 0.055% hits;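 active = mean normalized replicate activation at least 10% and every replicate at or above 10%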;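 note: 0% = median of on-plate neutral control wells and 100% = ellipticine 6 µM median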
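material = 68-5-11 XiGFP fibroblast line | medium = DMEM plus 5-aza-dC sensitizer | schedule = 3 days compound exposure | benchmarks = positive control ellipticine, 6 µM final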
Starred values were filed as active, the others as inactive; . = not tested or not shown; ! = not active in a repeat.

SMILES	CSN deneddyl inh	Rpn11 block	HNF4A DNA FP	TPT1 inh	aDG glyco up	Xi reactivation
COc1ccc(-c2nc3cc(NC(=O)Cc4ccc(OC)c(OC)c4)ccc3o2)cc1	43*	2	6	0	2	.
CCCCC(NC(=O)Cc1c(C)c2cc3c(C)c(C)oc3c(C)c2oc1=O)C(=O)O (stereo unspecified)	2	-5	1	-3	0	0
CN(C)CCCNC(=O)C[C@H]1C=C[C@H](NC(=O)Cc2cccnc2)[C@H](CO)O1	.	.	.	.	.	0
Nc1nc(COC(=O)CCC(=O)c2ccccc2)nc(Nc2ccccc2)n1	106*	7	30	.	0	0
CO[C@@H]1CN(C)C(=O)c2cc(NC(=O)c3cccc(F)c3)ccc2OC[C@@H](C)N(C(C)=O)C[C@H]1C	.	.	.	.	.	0
CC(Sc1ccccc1)C(=O)NCCc1ccccc1 (stereo unspecified)	50*	4	-2	-4	0	0
Cc1nn(-c2ccccc2)c(Cl)c1/C=N/Nc1nc2ccccc2[nH]1	4	-2	68*	1	0	1
CC(=O)Nc1ccc(C(=O)CS(=O)(=O)c2ccc(C)cc2)cc1	0	-3	0	-1	-1	.
Cc1ccc(C)c(S(=O)(=O)N2CCCC2CNC(=O)C(=O)NCC2CCCO2)c1 (stereo unspecified)	5	-12	34*	-2	0	0
CSCCC(NC(=O)c1ccc(C(C)(C)C)cc1)C(=O)OCC(=O)N1CCCC1=O (stereo unspecified)	67*	-13	0	.	0	0
COc1ccc2c3c(n(C)c2c1)[C@@H](CO)N(Cc1cccc(Cl)c1)CC31CCN(C(=O)C2CC2)CC1	.	.	.	.	.	0
CC1CN=C(N(C(=O)Nc2ccccc2)C(C)C)S1 (stereo unspecified)	-2	-3	2	1	0	.
O=C(CNc1ccc2ccccc2c1)N/N=C/c1ccc([N+](=O)[O-])o1	6	4	1	-1	9.8*	0
Cc1cc(C)cc(C(=O)NC(CC(N)=O)c2ccc(NC3CCCCCCC3)c([N+](=O)[O-])c2)c1 (stereo unspecified)	-6	15	4	-2	0	0
CCC(=O)N(C)C[C@@H]1Oc2cc(-c3cccc(F)c3)ccc2S(=O)(=O)N([C@H](C)CO)C[C@H]1C	.	.	.	.	.	0
CCN1C(=O)C(=CC=CN(C)c2ccccc2)SC1=S	64*	.	176	.	-1	0
CCCCOc1ccc(C(=O)Nc2ccc(OCC(=O)N3CCOCC3)cc2)cc1	-1	-4	0	-2	0	0
CCCCc1nc2ccccc2c(NC(=O)CNC(C)(C)C)c1CCC	-1	-9	2	-3	0	.
CN(C)c1ccc(C=c2c3ccccc3n3c2cc(-c2ccc(Cl)cc2)[n+]3C)cc1	18	34	50*	.	1	0
O=C(COc1ccccc1[N+](=O)[O-])Nc1ccc(NC(=O)c2cc3ccccc3o2)cc1	17	7	-1	2	0	0
C[C@@H]1CN([C@@H](C)CO)C(=O)c2cc(NC(=O)CCN3CCOCC3)ccc2O[C@H]1CN(C)C(=O)Nc1ccc(F)cc1	.	.	.	.	.	0
Cc1cccc(S(=O)(=O)N2C[C@@H](O)COC[C@H]3O[C@@H](CC(=O)N4CCN(C)CC4)CC[C@@H]32)c1	.	.	.	.	.	0
CCOC(=O)c1cc(-c2ccc(N3CCOCC3)cc2)nn1-c1ccccc1C(=O)O	30	60*	-49	3	0	0
CCN(C[C@H]1N[C@@](C)(C(=O)OC)[C@H]2C(=O)N(Cc3ccccc3)C(=O)[C@@H]12)C(=O)c1ccccc1	1	-8	2	.	0	0
C[C@@H]1CCCCO[C@@H](CN(C)Cc2ccc(C(=O)O)cc2)[C@H](C)CN([C@@H](C)CO)C(=O)c2cc(NS(=O)(=O)c3ccc(F)cc3)ccc2O1	.	.	.	.	.	0
SMILES	CSN deneddyl inh	Rpn11 block	HNF4A DNA FP	TPT1 inh	aDG glyco up	Xi reactivation
Cc1cc(C)c[n+](-c2nc3ccccc3nc2C(=C=[N-])C#N)c1	33	15	44*!	1	0	0
Cc1c(C)c2c(OCC(=O)Nc3cccnc3)cc3c(c2oc1=O)CCC(C)(C)O3	11	11	55*	-1	0	.
CC(=O)N(C1=C(N)C(=O)c2ccccc2C1=O)c1ccccc1	-2	-5	1	-1	4.1*	0
CCN(C(=S)Nc1ccc(C(C)=O)cc1)C1CCCCC1	48*	10	1	1	0	0
COc1cc2c3nnc(-c4ccc(F)cc4)c-3cn(Cc3ccc(C)cc3)c2cc1OC	-49	.	4	2	0	98*
CC(=O)C1=C(C)N=c2s/c(=C/c3ccc4c(c3)OCO4)c(=O)n2C1c1ccc(N(C)C)cc1 (stereo unspecified)	42*	.	78*	.	0	0
Cc1noc(C)c1NC(=O)N(C)C[C@H]1Oc2ncc(C#CC(C)C)cc2C(=O)N([C@H](C)CO)C[C@H]1C	.	.	.	.	.	-1
Nc1nc(SCC(=O)c2cccs2)n[nH]1	8	-11	39*	0	0	0
O=C(CSc1ccc2ccccc2n1)Nc1nsc(-c2ccc(Cl)cc2)n1	54*	14	9	0	0	0
CCOC(=O)C1C(=O)NC(SCC(=O)Nc2nccs2)=C(C#N)C1c1ccccc1OCC (stereo unspecified)	8	61*	2	5	0	.
Cc1ccc(C2=NN(S(C)(=O)=O)C(c3ccc4c(c3)OCO4)C2)cc1 (stereo unspecified)	12	40	51*	0	0	0
O=C(NCc1ccco1)c1cccc2c1C(=O)c1ccc(/C=C/c3ccccc3)cc1S2(=O)=O	55*	16	-18	.	1	7
N#CC(C#N)=C1C=CC=CN1/C(=C\c1ccco1)C(=O)c1ccc(-c2ccccc2)cc1	9	10	-1	7	-1	15*
Cc1noc(C)c1NC(=O)N[C@@H]1C=C[C@H](CC(=O)NCCCN(C)C)O[C@@H]1CO	.	.	.	.	.	0
O=C(C[C@H]1CC[C@H](NC(=O)Cc2cccnc2)[C@H](CO)O1)NCc1ccc2c(c1)OCO2	.	.	.	.	.	0
CCOC(=O)C1=C(C)N=c2s/c(=C\c3cc(OC)c(OC)c(OC)c3)c(=O)n2C1/C=C/c1ccccc1 (stereo unspecified)	10	5	3	4	0	0
C[C@@H]1CN([C@H](C)CO)C(=O)c2cc(NC(=O)CCCN(C)C)ccc2O[C@@H]1CN(C)S(=O)(=O)c1cccs1	.	.	.	.	.	0
C[C@@H]1CCCCO[C@H](CN(C)C(=O)Nc2ccccc2)[C@@H](C)CN([C@H](C)CO)C(=O)c2cc(NS(C)(=O)=O)ccc2O1	.	.	.	.	.	0
CCCNC(=O)Nc1ccc2c(c1)C(=O)N(C)[C@@H]1CC[C@@H](CC(=O)NCC3CCCCC3)O[C@@H]1CO2	.	.	.	.	.	0
CN(C)c1ccc(C=c2c3ccccc3n3c2cc(-c2ccccc2)[n+]3C)cc1	24	46*	74*	.	0	5
